HCT116 PTEN-null – PTEN-deleted cell growth suppression; HCT116 PTEN-null viability, CellTiter-Glo, 60 h; stronger effect = lower value; viability, % at 10 µM; 1.2% of 140,000 active; AID 827;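 active = viability at or below a set limit, 4 SD under the median of all tested compounds, cut at about 3.7% in these data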;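 also: PTEN knockout HCT116 line with beta catenin targeted HCT116 as companion control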
PMI act – activators of human phosphomannose isomerase; activation factor at 20 µM; 0.005% of 190,000 active; P34949; purified human PMI, coupled resazurin fluorescence, 20 min; stronger effect = higher value; 1 = vehicle control, 0 substrate-free wells;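 active = activation factor of 2 or more at 20 µM, relative to plate controls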
Target sequence (P34949 whole entry, looked up): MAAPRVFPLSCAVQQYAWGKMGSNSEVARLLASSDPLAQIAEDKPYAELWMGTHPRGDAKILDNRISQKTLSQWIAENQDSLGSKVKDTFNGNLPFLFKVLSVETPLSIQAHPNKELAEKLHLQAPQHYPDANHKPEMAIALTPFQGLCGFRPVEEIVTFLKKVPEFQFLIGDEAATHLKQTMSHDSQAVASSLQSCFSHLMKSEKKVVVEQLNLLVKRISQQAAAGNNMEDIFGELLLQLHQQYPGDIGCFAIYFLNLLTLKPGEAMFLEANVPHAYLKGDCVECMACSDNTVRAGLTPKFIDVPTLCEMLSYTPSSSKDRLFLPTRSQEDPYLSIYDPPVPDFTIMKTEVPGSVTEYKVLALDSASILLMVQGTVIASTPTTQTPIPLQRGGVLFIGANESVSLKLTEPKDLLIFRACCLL
HCT116 bCat-KO – beta-catenin-lacking colon tumor cell growth suppression. HCT116 beta-catenin knockout viability, CellTiter-Glo, 60 h; stronger effect = lower value. viability, % at 10 µM. 1.5% of 140,000 active. AID 818;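 active = viability at or under a set limit, the compound median less 4 SD, cut at about 6% in these data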;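 also: 0% = Hyamine 1622 control at 20 µM and 100% = untreated cell control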
L major viab – reduces viability of Leishmania major promastigotes. resazurin fluorescence viability. inhibition, % at 10 µM. 9% of 200,000 active. AID 1063; in the data active = inhibition above about 50%;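 also: promastigotes grown with compound for 44 hours at 28 °C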
PMI act satM6P – activators of human phosphomannose isomerase at near-saturating mannose 6-phosphate | P34949 | coupled PMI enzyme assay, resazurin fluorescence, 20 min; stronger effect = higher value; 1 = untreated enzyme, 0 = substrate-free blank | activation factor at 20 µM | 0.34% of 190,000 active;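 active = activation factor of 2 or more at 20 µM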
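Material: human phosphomannose isomerase with PGI, G6PDH, diaphorase coupling enzymes. Quantity: 15 ng/mL PMI. Medium: HEPES pH 7.4 buffer with MgCl2 and Tween-20. Reagent: Near-saturating mannose-6-phosphate, 1.0 mM. Compound: 20 µM single dose. Times: enzyme reaction with compound 20 min at room temperature. Detection: resorufin fluorescence at Ex 544/Em 590 nm.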
* marks the source's active call; other numbers are inactive results; / = no result given. The list is not random: actives were taken first. Their share in the collection is about 9.6%.

SMILES	HCT116 PTEN-null	PMI act	HCT116 bCat-KO	L major viab	PMI act satM6P
CC(C)(C)NC(=S)Nc1ccc(Nc2ccccc2)cc1	17.7	0.9	13.6	61.4*	1
CC(=O)Nc1ccc(Nc2cc(C)nc3c(-c4ccc(Cl)cc4)c(C)nn23)cc1	73.7	0.9	90.1	93.3*	1
CCc1oc2c(C)c(O)ccc2c(=O)c1-c1ccc2ccccc2n1	79.9	1	70.1	-1.0	1
Cn1c(=O)c(C(=O)CN2CCN(S(=O)(=O)c3ccccc3)CC2)c(N)n(Cc2ccccc2)c1=O	84.6	1	76.4	71.3*	1
CCOc1cc(CNCCCN2CCOCC2)cc(Br)c1OCC(=O)Nc1cccc(C(F)(F)F)c1	1.5*	0.9	1.9*	100.6*	0.9
O=C1CN(CC(=O)N2CCCCC2)c2ccccc2O1	49.8	0.8	51.0	97.8*	0.5
COc1ccc(N2C(=O)CC2(C#N)c2ccc(OCc3ccccc3)cc2)cc1 (configuration not stated)	77.9	1	79.4	68.2*	0.9
S=C(NCC1CCCO1)Nc1ccccc1Cl (configuration not stated)	93.9	1	92.2	64.5*	1
COc1ccc(NC(=O)CSc2nc3ccccc3n2-c2ccccc2)c([N+](=O)[O-])c1	87.2	1	93.0	69.9*	1
COc1ccccc1N(C)S(=O)(=O)c1ccc(C(=O)NC(C)(C)C)cc1	81.8	1	92.1	1.7	1
COc1cccc(N2C(C(C)=O)=NN(c3ccccc3)C2c2ccc(N3CCOCC3)cc2)c1 (configuration not stated)	66.3	0.8	76.3	18.8	0.8
O=C(CCCN1C(=O)c2cccnc2C1=O)Nc1ccc(Br)cc1	/	1	/	-12.4	1
CCn1c(=N)n(CC(=O)C23CC4CC(CC(C4)C2)C3)c2ccccc21	64.8	0.9	59.8	62.1*	0.9
CCCn1c(=O)c(C(=O)Nc2ccccc2C(=O)OC)c(O)c2ccccc21	24.0	1.1	21.8	-6.8	1.2
COc1ccccc1N1CCN(C(c2cc3ccc(C)cc3[nH]c2=O)c2nnnn2C2CCCC2)CC1 (configuration not stated)	8.2	1.1	3.0*	61.9*	0.7
CC(=O)OCC(=O)[C@H]1CC[C@H]2[C@@H]3CCC4=CC(=O)CC[C@]4(C)[C@H]3CC[C@]12C	87.8	0.9	81.3	100.3*	0.9
COC(=O)CCn1c(C)cc(C(=O)COc2ccccc2C(N)=O)c1C	/	1.1	/	-7.3	1
C=CCNC(=O)C1CC(=O)N(c2ccc(OCC(=O)Nc3cccc(OC)c3)cc2)C1 (configuration not stated)	97.9	1	95.7	6.4	1
Cc1ccc(C(=O)Nc2ccccc2-c2ccccc2)cc1S(=O)(=O)Nc1cccc(C)c1C	60.6	0.8	77.6	62.7*	0.8
COc1cccc(CC2(CO)CCN(Cc3cnc(N4CCOCC4)s3)CC2)c1	/	0.9	/	-1.7	0.9
CCOc1ccc(-c2cc(C(=O)NCCCN3CCN(CC)CC3)c3ccccc3n2)cc1	43.8	1	41.5	25.3	1
C1=CCC(CN2CCN(C3CCCCCC3)CC2)CC1 (configuration not stated)	/	1.2	/	89.9*	1.2
CCOC(=O)c1ccccc1NC(=O)CSc1nnc(COc2ccccc2C)n1C	83.1	0.9	93.1	9.0	0.9
CCOC(=O)c1c(CSc2ccccc2)n(C)c2ccc(O)c(CN3CCOCC3)c12	/	0.9	/	21.6	0.8
O=c1c2sccc2nc(SCc2cc(=O)n3ccccc3n2)n1Cc1ccccn1	/	1.1	/	14.6	1
SMILES	HCT116 PTEN-null	PMI act	HCT116 bCat-KO	L major viab	PMI act satM6P
Clc1ccc(OCCOCCN2CCc3ccccc3C2)c(Cl)c1	68.6	0.9	55.6	88.0*	0.9
COC(=O)CSc1nnc(CNc2ccc(Cl)cc2)n1-c1ccccc1	100.0	1.1	97.7	-6.5	0.9
O=c1oc(-c2ccc([N+](=O)[O-])cc2)nc2ccc(O)cc12	/	1	/	3.8	0.9
COc1nnc(-c2ccc(N3CCOCC3)c(NC(=O)C3CCCCC3)c2)c2ccccc12	91.2	1	88.5	29.1	1
CSC(=O)CC(=O)NC(=O)c1ccccc1	104.8	1	95.0	11.5	1
Cc1ccnc(NC(=O)CSc2nnc3c(n2)[nH]c2ccccc23)c1	/	1	/	4.9	0.9
N/C(Cc1cccc2ccccc12)=N\OC(=O)c1cccs1	78.4	1	72.3	58.2*	0.8
COCCN(CCOC)CC(O)COC(c1ccccc1)c1ccccc1 (configuration not stated)	/	1	/	3.2	0.8
CCOc1ccc(C(c2c(NC(=O)c3ccccc3)sc(C)c2C)N2CCN(CCO)CC2)cc1 (configuration not stated)	44.1	0.8	38.4	44.6	1
O=C(NC(=O)c1cccc(F)c1)OC[C@@H]1CCCN2CCCC[C@H]12	89.7	0.9	84.4	-3.3	0.9
O=C(NC1CCCCC1)NC1CC2CCC(C1)N2Cc1nnnn1Cc1ccc2c(c1)OCO2 (configuration not stated)	79.8	1	73.0	1.4	1
CCN(CC)C(=O)c1ccc(COc2ccccc2Br)o1	62.7	0.9	48.5	87.7*	0.9
Cc1cc(C)n2ncc(C(=O)NCc3ccccc3)c2n1	103.3	1	101.5	55.0*	1
CC(=O)Nc1cccc(C(=O)/C=C/c2ccc(/C=C/C(=O)c3cccc(NC(C)=O)c3)cc2)c1	1.8*	0.9	4.2*	79.8*	1
CCc1ccc(NC(=O)N(CCOC)C2CCN(C(C)=O)CC2)cc1	94.5	0.9	104.8	-3.6	1.1
O=C(COC(=O)Cc1ccccc1[N+](=O)[O-])NCc1ccccc1Cl	91.5	1.1	88.5	-1.5	1
Cc1cc(S(=O)(=O)N(Cc2ccccc2F)C2CC2)ccc1-n1cnnn1	/	0.9	/	99.5*	0.9
Cc1[nH]n(-c2cccc(Cl)c2)c(=O)c1C=NCC(C)C	/	0.9	/	-1.8	0.9
O=C(c1ccc(S(=O)(=O)Nc2ccc(F)cc2)cc1)N1CCN(c2ccccn2)CC1	/	0.8	/	99.3*	0.8
OC(COc1cccc2ccccc12)CN1CCCC1 (configuration not stated)	102.3	1	94.9	100.3*	0.8
CCN(c1ccccc1)S(=O)(=O)c1cc(C(=O)Oc2ccc3c(C)cc(=O)oc3c2)ccc1C	107.5	1	95.7	67.0*	1
OCC1(CCCc2ccccc2)CCN(Cc2cnc(N3CCOCC3)s2)CC1	/	0.9	/	78.8*	1
O=C(NN1CCOCC1)c1cc(-c2ccc(Br)cc2)nc2ccccc12	82.3	1.1	83.0	58.5*	1
CCC(=O)Nc1ccc(Nc2ccccc2)cc1	91.9	0.9	88.3	93.3*	0.9
O=C(Nc1cccc(F)c1)c1ccc(Br)o1	93.7	1.2	80.8	67.9*	1.2
NNC(=O)CCN1CCN(Cc2ccccc2)CC1	/	1	/	-4.4	0.9
CN(C)c1ccc(/C=N/NC(=O)C2COc3ccccc3O2)o1 (configuration not stated)	97.3	1.1	97.7	-5.6	0.9
